Experimental data reported in the M2OR odorant receptor database.
Numbering of substitutions follows the chain as printed.

Experiments:
Details in all cases: stereoisomer not certain
OR6S1 (Homo sapiens) = target: T1, OR6S1 (Homo sapiens) (UniProt Q8NH40)
T1 sequence (whole entry): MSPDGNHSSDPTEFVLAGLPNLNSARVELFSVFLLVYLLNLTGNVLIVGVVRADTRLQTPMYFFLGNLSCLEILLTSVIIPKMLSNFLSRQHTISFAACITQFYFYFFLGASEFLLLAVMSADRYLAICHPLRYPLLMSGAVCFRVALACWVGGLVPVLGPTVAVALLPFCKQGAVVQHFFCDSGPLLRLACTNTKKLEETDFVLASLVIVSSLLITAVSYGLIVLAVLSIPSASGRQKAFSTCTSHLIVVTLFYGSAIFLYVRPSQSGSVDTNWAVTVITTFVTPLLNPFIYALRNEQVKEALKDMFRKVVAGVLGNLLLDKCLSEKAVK
How it was run: (§1)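 Each receptor–molecule pair is labelled responsive or non-responsive (inactive) according to whether the original authors judged the measured signal statistically different from baseline. The data were taken from the main text and supplementary material of published papers and checked for typos and inconsistencies. Assay methods differed by source, with transient luciferase assays in mammalian cell lines being common.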

OR6T1 (Homo sapiens) = target: T2, OR6T1 (Homo sapiens) (UniProt Q8NGN1)
T2 sequence (whole entry): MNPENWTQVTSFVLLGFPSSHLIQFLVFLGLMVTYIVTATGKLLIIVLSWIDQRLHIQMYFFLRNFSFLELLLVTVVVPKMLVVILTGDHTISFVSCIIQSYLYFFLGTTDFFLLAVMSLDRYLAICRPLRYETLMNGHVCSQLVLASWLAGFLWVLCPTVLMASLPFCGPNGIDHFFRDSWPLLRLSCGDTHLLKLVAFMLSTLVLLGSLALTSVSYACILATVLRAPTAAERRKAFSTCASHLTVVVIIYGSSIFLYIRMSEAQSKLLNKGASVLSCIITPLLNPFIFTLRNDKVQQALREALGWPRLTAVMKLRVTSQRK
How it was run: as §1

OR6V1 (Homo sapiens) = target: T3, OR6V1 (Homo sapiens) (UniProt Q8N148)
T3 sequence (whole entry): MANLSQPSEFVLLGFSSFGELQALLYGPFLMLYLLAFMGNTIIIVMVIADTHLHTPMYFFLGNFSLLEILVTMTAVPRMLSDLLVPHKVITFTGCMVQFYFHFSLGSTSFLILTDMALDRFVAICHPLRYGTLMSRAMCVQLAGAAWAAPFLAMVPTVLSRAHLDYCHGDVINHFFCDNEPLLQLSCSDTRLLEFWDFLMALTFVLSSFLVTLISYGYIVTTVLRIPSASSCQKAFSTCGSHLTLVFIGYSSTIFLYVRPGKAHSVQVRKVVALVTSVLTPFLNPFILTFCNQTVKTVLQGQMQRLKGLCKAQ
How it was run: as §1

OR6X1 (Homo sapiens) = target: T4, OR6X1 (Homo sapiens) (UniProt Q8NH79)
T4 sequence (whole entry): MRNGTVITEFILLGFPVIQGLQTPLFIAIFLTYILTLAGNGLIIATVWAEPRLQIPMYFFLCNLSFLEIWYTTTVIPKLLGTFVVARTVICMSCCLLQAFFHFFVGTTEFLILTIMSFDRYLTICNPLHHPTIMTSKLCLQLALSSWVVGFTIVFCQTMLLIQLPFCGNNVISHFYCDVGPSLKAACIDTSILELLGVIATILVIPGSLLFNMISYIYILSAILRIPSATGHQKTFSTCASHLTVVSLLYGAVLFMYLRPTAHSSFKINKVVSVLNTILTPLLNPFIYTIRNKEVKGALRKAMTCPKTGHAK
How it was run: as §1

OR6Y1 (Homo sapiens) = target: T5, OR6Y1 (Homo sapiens) (UniProt Q8NGX8)
T5 sequence (whole entry): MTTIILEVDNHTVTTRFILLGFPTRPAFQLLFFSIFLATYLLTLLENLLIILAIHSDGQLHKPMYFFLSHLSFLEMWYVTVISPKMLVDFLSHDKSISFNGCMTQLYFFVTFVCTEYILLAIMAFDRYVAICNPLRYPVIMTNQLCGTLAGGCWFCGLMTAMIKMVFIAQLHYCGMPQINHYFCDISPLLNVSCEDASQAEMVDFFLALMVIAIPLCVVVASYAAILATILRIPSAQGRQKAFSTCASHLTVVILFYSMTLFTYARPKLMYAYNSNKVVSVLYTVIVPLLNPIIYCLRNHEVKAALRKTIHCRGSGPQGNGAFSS
How it was run: as §1

OR7A10 (Homo sapiens) = target: T6, OR7A10 (Homo sapiens) (UniProt O76100)
T6 sequence (whole entry): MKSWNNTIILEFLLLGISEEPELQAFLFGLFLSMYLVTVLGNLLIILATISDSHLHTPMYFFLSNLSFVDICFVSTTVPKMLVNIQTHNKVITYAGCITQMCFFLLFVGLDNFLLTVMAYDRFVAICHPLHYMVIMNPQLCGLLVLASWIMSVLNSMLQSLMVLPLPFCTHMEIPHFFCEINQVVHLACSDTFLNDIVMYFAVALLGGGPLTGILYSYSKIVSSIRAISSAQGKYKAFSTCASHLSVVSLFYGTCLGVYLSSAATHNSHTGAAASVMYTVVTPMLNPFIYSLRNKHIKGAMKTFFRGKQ
How it was run: as §1

OR7A17 (Homo sapiens) = target: T7, OR7A17 (Homo sapiens) (UniProt O14581)
T7 sequence (whole entry): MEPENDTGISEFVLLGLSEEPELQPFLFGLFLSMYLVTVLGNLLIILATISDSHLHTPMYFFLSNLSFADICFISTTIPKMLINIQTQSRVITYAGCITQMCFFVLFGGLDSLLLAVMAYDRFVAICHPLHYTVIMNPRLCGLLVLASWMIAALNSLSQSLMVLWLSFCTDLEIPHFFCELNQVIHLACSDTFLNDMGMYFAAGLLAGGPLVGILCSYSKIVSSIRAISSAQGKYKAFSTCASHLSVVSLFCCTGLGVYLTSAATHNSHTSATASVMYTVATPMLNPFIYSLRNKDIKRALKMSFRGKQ
How it was run: as §1

OR7A5 (Homo sapiens) = target: T8, OR7A5 (Homo sapiens) (UniProt Q15622)
T8 sequence (whole entry): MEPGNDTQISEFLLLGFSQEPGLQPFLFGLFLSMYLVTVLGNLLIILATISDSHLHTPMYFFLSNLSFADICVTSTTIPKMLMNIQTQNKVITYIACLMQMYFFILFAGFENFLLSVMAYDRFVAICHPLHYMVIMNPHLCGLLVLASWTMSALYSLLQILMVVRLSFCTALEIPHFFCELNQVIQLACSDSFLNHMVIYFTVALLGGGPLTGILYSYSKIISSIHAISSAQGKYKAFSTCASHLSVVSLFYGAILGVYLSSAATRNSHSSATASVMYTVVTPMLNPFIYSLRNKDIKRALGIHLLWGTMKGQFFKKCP
How it was run: as §1

OR6S1 T42I V156I = tested on: T9, OR6S1 T42I V156I
T9 sequence (whole entry): T1 sequence (whole entry) with T42I, V156I
How it was run: as §1

OR6T1 N2D = tested on: T10, OR6T1 N2D
T10 sequence (whole entry): T2 sequence (whole entry) with N2D
How it was run: as §1
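Note: active if original authors judged signal statistically different from baseline.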

Row | SMILES | odorant receptor agonist call (OR6S1 (Homo sapiens)) | odorant receptor agonist call (OR6T1 (Homo sapiens)) | odorant receptor agonist call (OR6V1 (Homo sapiens)) | odorant receptor agonist call (OR6X1 (Homo sapiens)) | odorant receptor agonist call (OR6Y1 (Homo sapiens)) | odorant receptor agonist call (OR7A10 (Homo sapiens)) | odorant receptor agonist call (OR7A17 (Homo sapiens)) | odorant receptor agonist call (OR7A5 (Homo sapiens)) | odorant receptor agonist call (OR6S1 T42I V156I) | odorant receptor agonist call (OR6T1 N2D)
1 | CC(=O)c1c(C)c([N+](=O)[O-])c(C(C)(C)C)c([N+](=O)[O-])c1C | inactive | inactive | inactive | inactive | inactive | inactive | inactive | inactive |  | 
2 | CCC1OC(=O)C(O)=C1C (configuration not stated) | inactive | inactive | inactive | inactive | inactive | inactive | inactive | inactive | inactive | inactive
3 | CCCCCC(S)C(C)CO (configuration not stated) | inactive | inactive | inactive | inactive | inactive | inactive | inactive | inactive |  | 
4 | CCCCCCC=CCCC=O | inactive | inactive | inactive | inactive | inactive | inactive | inactive | inactive | inactive | inactive
5 | CCC1OC(C)=C(O)C1=O (configuration not stated) | inactive | inactive | inactive | inactive | inactive | inactive | inactive | inactive | inactive | inactive
6 | CCCCC(S)C(C)CO (configuration not stated) | inactive | inactive | inactive | inactive | inactive | inactive | inactive | active |  | 
7 | CC(CO)CS (configuration not stated) | inactive | inactive | inactive | inactive | inactive | inactive | inactive | inactive |  | 
8 | CC1=C(O)C(=O)OC1C (configuration not stated) | inactive | inactive | inactive | inactive | inactive | inactive | inactive | inactive | inactive | inactive
